Assay [1] addresses T1, Cytoplasmic tyrosine-protein kinase BMX (Homo sapiens) (UniProt P51813).
T1 sequence (whole entry): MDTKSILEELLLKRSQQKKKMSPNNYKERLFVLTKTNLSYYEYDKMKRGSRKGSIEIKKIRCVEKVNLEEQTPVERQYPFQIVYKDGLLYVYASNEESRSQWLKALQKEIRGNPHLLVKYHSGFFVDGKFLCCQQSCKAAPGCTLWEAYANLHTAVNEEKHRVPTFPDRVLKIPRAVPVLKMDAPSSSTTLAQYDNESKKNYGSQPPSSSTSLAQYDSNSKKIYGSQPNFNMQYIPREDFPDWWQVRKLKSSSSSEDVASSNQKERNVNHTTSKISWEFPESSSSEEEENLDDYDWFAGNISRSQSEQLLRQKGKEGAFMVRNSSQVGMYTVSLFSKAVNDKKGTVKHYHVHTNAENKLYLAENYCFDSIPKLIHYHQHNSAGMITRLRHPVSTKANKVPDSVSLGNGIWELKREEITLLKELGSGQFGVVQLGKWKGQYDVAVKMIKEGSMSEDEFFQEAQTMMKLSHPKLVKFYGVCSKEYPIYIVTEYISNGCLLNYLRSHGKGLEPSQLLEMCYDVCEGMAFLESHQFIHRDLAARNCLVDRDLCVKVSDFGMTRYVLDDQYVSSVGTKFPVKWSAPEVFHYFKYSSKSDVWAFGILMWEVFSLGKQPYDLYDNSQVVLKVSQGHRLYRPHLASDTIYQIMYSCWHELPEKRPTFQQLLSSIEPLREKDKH
As to the kind of experiment: Inhibition of human recombinant BMX at 15 nM in presence of ATP by radiometric assay relative to control. The method in brief:
(§1)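 Part of a radiometric in vitro activity panel of 327 recombinant human kinases. Each kinase was tested in duplicate at one inhibitor concentration. Activity remaining was expressed as a percentage of the vehicle control, and percent inhibition was taken as 100 minus that value.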

The target of assay [2] is Serine/threonine-protein kinase 32A (Homo sapiens) (UniProt Q8WU08). Put plainly: Inhibition of human recombinant YANK1 at 15 nM in presence of ATP by radiometric assay relative to control.
The target of assay [3] is Tyrosine-protein kinase JAK1 (Homo sapiens) (UniProt P23458). As to the kind of experiment: Inhibition of human recombinant JAK1 at 40 nM in presence of ATP by radiometric assay relative to control.
The target in assay [4] is Interleukin-1 receptor-associated kinase 1 (Homo sapiens) (UniProt P51617). As to the kind of experiment: Inhibition of human recombinant IRAK1 at 40 nM related to control ULK1.
For assay [5], the target named is Serine/threonine-protein kinase Nek6 (Homo sapiens) (UniProt Q9HC98). As to the kind of experiment: Inhibition of human recombinant NEK6 at 40 nM related to control ULK1.
Assay [6] concerns the target Serine/threonine-protein kinase Nek7 (Homo sapiens) (UniProt Q8TDX7). As to the kind of experiment: Inhibition of human recombinant NEK7 at 40 nM related to control ULK1.
For assay [7], the target named is T2, Tyrosine-protein kinase ZAP-70 (Homo sapiens) (UniProt P43403).
T2 sequence (whole entry): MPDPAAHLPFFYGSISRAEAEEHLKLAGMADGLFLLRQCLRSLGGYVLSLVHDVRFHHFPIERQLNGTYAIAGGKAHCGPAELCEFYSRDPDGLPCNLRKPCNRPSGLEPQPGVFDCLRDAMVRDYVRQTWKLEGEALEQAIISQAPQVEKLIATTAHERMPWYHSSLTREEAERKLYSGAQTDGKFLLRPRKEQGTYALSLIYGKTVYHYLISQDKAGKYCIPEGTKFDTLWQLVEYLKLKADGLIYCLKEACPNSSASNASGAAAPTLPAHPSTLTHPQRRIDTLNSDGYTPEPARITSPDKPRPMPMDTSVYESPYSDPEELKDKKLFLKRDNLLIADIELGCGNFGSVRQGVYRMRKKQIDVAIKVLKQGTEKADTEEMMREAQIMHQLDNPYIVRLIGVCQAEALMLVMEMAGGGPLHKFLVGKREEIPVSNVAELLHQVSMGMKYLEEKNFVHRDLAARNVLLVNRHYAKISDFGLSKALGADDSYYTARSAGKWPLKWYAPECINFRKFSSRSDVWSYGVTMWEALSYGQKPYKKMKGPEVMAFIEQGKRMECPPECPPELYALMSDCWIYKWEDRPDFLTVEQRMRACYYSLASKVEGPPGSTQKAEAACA
As to the kind of experiment: Inhibition of human recombinant ZAP70 at 40 nM related to control ULK1.

Assay [8] has as its target Aurora kinase B (Homo sapiens) (UniProt Q96GD4). Put plainly: Inhibition of human recombinant AurB at 500 nM in presence of ATP by radiometric assay relative to control. The method in brief:
as §1

Assay [9] addresses Fibroblast growth factor receptor 4 (Homo sapiens) (UniProt P22455). Put plainly: Inhibition of human recombinant FGFR4 at 500 nM in presence of ATP by radiometric assay relative to control.
Assay [10] deals with Fibroblast growth factor receptor 3 (Homo sapiens) (UniProt P22607). As to the kind of experiment: Inhibition of human recombinant FGFR3 at 500 nM related to control ULK1.
The target of assay [11] is Serine/threonine-protein kinase SBK1 (Homo sapiens) (UniProt Q52WX2). As to the kind of experiment: Inhibition of human recombinant SBK1 at 500 nM related to control ULK1.

Sequence of Fibroblast growth factor receptor 3 (Homo sapiens) (P22607 23-806 limits assumed): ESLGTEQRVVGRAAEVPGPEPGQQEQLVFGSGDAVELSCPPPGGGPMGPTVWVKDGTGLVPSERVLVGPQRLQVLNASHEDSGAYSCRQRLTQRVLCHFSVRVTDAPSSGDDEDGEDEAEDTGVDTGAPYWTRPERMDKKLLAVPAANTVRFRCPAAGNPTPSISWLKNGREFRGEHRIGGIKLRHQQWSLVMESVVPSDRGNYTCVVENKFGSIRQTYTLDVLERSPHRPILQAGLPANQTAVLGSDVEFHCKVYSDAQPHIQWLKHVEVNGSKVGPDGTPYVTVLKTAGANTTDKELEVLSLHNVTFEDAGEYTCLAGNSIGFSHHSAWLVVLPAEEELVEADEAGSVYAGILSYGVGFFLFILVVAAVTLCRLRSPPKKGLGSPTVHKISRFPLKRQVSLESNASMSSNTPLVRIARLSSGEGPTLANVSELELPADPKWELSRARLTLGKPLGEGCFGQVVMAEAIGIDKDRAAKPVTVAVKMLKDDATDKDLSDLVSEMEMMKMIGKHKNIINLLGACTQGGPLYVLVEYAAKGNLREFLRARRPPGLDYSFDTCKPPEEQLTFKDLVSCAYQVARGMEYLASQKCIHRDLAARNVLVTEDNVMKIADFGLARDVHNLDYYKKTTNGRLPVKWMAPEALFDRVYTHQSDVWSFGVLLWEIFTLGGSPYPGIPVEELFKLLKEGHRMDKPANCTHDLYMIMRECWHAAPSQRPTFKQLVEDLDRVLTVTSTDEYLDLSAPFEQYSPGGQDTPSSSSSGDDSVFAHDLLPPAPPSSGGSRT
Sequence of Serine/threonine-protein kinase Nek7 (Homo sapiens) (Q8TDX7 whole entry, looked up): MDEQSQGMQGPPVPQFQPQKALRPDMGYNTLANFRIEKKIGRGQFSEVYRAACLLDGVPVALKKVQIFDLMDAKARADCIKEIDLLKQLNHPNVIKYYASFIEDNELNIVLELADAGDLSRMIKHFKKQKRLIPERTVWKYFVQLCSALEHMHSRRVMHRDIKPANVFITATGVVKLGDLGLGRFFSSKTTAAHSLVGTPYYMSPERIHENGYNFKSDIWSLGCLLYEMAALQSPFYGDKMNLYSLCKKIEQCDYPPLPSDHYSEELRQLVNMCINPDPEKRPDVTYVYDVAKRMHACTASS
Sequence of Serine/threonine-protein kinase 32A (Homo sapiens) (Q8WU08 whole entry): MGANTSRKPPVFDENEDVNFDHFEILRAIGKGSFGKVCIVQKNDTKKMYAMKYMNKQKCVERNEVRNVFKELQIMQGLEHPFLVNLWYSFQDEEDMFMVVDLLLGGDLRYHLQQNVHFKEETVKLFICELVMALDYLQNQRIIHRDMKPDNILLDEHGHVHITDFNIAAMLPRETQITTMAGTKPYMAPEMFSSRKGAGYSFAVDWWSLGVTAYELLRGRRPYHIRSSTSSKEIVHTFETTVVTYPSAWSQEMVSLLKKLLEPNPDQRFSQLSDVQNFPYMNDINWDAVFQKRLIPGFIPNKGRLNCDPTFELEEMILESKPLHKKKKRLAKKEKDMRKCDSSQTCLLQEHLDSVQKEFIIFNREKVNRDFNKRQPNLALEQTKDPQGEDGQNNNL
Sequence of Fibroblast growth factor receptor 4 (Homo sapiens) (P22455 22-802 limits assumed): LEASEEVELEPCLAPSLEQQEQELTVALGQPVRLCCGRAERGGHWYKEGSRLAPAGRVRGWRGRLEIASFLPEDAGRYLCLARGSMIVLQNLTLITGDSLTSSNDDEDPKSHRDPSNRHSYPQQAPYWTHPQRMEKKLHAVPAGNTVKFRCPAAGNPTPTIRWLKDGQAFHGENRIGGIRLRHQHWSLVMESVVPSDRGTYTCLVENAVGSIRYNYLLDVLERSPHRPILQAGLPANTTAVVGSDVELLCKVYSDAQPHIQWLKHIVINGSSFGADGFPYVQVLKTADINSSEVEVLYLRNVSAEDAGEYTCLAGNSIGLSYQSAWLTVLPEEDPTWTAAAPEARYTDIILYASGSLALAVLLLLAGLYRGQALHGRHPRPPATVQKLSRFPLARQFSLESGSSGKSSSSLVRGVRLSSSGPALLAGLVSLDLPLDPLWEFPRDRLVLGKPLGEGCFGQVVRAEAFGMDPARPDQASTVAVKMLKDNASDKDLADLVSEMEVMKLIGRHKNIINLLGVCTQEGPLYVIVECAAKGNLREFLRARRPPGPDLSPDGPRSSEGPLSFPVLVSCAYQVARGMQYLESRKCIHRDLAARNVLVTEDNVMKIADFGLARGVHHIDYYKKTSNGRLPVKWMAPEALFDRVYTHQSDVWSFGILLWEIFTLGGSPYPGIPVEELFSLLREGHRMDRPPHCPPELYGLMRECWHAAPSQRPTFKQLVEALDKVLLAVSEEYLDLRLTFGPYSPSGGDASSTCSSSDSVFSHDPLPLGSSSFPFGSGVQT
Sequence of Interleukin-1 receptor-associated kinase 1 (Homo sapiens) (P51617 whole entry, looked up): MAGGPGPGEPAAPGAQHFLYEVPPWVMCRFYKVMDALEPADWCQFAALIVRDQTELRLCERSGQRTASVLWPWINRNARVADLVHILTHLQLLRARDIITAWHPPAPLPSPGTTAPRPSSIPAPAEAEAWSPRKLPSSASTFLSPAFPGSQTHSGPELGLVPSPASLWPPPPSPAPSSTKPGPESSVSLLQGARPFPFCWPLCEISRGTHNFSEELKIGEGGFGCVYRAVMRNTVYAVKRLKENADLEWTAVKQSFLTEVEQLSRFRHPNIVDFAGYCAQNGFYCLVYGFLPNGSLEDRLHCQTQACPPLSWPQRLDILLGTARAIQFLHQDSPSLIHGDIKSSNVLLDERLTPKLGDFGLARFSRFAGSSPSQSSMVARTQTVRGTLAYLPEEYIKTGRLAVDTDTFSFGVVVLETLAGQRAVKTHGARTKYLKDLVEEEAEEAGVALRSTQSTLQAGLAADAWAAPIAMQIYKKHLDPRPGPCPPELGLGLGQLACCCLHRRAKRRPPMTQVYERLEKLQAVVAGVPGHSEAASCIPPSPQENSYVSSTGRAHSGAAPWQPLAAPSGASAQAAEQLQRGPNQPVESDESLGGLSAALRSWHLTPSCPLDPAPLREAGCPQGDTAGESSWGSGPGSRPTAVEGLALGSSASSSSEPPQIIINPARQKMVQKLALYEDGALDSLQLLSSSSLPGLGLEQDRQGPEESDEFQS
Sequence of Serine/threonine-protein kinase Nek6 (Homo sapiens) (Q9HC98 whole entry): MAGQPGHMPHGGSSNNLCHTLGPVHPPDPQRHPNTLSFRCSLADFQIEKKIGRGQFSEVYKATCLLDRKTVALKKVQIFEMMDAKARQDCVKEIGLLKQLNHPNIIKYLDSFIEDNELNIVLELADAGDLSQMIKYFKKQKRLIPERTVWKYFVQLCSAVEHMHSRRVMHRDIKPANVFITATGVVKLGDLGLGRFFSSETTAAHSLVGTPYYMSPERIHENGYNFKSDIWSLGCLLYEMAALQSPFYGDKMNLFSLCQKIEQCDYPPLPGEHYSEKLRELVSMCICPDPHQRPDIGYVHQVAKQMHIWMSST
Sequence of Aurora kinase B (Homo sapiens) (Q96GD4 whole entry): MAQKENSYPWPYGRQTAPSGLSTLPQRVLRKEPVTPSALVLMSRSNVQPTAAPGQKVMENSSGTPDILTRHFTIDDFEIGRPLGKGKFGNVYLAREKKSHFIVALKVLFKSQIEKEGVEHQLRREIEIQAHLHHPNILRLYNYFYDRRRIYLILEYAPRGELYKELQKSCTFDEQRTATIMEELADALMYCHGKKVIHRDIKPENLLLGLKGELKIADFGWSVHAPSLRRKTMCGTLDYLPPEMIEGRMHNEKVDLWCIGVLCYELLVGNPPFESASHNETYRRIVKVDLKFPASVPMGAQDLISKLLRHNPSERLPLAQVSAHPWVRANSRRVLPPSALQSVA
Sequence of Tyrosine-protein kinase JAK1 (Homo sapiens) (P23458 whole entry): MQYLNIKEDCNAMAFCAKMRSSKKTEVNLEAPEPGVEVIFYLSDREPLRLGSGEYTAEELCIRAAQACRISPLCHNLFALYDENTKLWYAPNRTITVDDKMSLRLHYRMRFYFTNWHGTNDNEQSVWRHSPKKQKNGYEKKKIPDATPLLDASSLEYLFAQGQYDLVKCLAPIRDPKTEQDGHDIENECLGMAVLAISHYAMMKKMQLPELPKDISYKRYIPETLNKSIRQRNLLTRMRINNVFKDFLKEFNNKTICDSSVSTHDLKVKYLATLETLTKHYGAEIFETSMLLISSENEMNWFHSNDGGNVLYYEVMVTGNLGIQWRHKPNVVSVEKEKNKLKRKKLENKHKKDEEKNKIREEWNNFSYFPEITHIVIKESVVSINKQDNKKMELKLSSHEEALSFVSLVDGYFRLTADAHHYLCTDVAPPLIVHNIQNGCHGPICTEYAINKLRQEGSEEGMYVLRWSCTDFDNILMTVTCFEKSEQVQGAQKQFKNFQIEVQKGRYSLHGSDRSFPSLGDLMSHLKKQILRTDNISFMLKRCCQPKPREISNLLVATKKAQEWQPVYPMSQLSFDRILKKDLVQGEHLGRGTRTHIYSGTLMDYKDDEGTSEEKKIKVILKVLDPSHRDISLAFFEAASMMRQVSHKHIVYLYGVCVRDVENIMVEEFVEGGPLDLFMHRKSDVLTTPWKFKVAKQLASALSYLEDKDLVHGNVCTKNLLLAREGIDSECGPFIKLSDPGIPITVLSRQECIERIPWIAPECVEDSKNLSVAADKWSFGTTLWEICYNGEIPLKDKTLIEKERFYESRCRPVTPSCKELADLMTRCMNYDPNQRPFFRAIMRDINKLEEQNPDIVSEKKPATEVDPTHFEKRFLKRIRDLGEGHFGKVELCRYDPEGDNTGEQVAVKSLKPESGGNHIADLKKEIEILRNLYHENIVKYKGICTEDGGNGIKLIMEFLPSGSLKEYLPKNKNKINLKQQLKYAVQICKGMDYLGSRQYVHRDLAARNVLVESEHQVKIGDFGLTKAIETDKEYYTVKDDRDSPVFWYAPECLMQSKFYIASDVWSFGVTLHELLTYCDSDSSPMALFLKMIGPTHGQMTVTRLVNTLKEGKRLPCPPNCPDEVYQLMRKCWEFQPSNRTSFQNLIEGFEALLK

As to `CC(C)[C@H](NC(=O)c1cc(-c2cnn3cc(-c4ccc(OCCN5CCCCC5)cc4)cnc23)cs1)C(F)(F)F`, the inhibition (commonly the share of the control response that was lost under treatment) in assay [1] came to 6%; in assay [2], 2%.

For the molecule `O=C(N[C@@H](C1CC1)C(F)(F)F)c1cc(-c2cnn3cc(-c4ccc(F)cc4)cnc23)cs1`, the inhibition in [3] came out at 0%. In addition, the fold change (FC) in [4] worked out at 0.1; in assay [5], 0; in assay [6], 0; in assay [7], 0.

On to `CNC(=O)c1ccccc1Oc1nc(Nc2cc(OC)c(OC)c(OC)c2)ncc1Br`, for which the inhibition was 92% in [8] and 10% in assay [9]. Also, the fold change (FC) is 0.57 in assay [10] and 0.68 in [11].

These data come from ChEMBL document CHEMBL5653631, “A Potent and Selective ULK1 Inhibitor Suppresses Autophagy and Sensitizes Cancer Cells to Nutrient Stress” (iScience, 2018).
